# Test results from ChEMBL document CHEMBL5712883, “RNA polymerase II stalling promotes nucleosome occlusion and pTEFb recruitment to drive immortalization by Epstein-Barr virus” (PLoS Pathog, 2011).
# Activity calls are given as the source filed them. The calls are words filed in the database; no cut-off is given here.
# How the values were obtained:
# Assay type in all cases: cell-based
# [1] = target: T1, CDK9/cyclin T1 (Homo sapiens) (UniProt O60563+P50750); experiment: Inhibition of CDK9/Cyclin T1 in human Mutu-3 cells assessed as effect on cp-pre-initiation complex assembly at +38828 distal EBV genome region at 500 nM incubated for 2 hrs by CHIP assay
# [2] = target: T1, CDK9/cyclin T1 (Homo sapiens); experiment: Inhibition of CDK9/Cyclin T1 in human B cell transfected with EBV assessed as reduction in RNA pol II C-terminal domain phosphorylation on serine 5 at -208 distal EBV genome region at 500 nM incubated for 2 hrs in presence of beta-estradiol by CHIP assay
# [3] = target: T1, CDK9/cyclin T1 (Homo sapiens); experiment: Inhibition of CDK9/Cyclin T1 in human Mutu-3 cells assessed as reduction in BRD4 at +1564 distal EBV genome region at 500 nM incubated for 2 hrs by CHIP assay
# [4] = target: T1, CDK9/cyclin T1 (Homo sapiens); experiment: Inhibition of CDK9/Cyclin T1 in human Mutu-3 cells assessed as decrease in Cp-initiated LMP1 transcription at 25 to 50 uM incubated for 24 hrs by Q-PCR analysis; conditions: dose 25-50 µM
# Summary of the method: (§1)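 Mutu III cells seeded at 5×10^5 cells/ml and given DRB or flavopiridol at the stated concentrations, with DMSO as control, for 24 hrs. cDNA was made from 10^5 cells with a cells-to-Ct SYBR kit. Q-PCR used cDNA-specific EBNA 2, EBNA 1 (YUK) or LMP1 primers, with actin as endogenous control, and was analysed by relative quantification (ddCt) against 24 hr control samples.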
# [5] = target: T1, CDK9/cyclin T1 (Homo sapiens); experiment: Inhibition of CDK9/Cyclin T1 in human Mutu-3 cells assessed as decrease in Cp-initiated EBNA 2 transcription at 25 to 50 uM incubated for 24 hrs by Q-PCR analysis; conditions: dose 25-50 µM; summary of the method: as §1
# [6] = target: T1, CDK9/cyclin T1 (Homo sapiens); experiment: Inhibition of CDK9/Cyclin T1 in human Mutu-3 cells assessed as reduction in RNA pol II C-terminal domain phosphorylation on serine 5 at +38828 distal EBV genome region at 500 nM incubated for 2 hrs by CHIP assay
# [7] = target: T1, CDK9/cyclin T1 (Homo sapiens); experiment: Inhibition of CDK9/Cyclin T1 in human Mutu-3 cells assessed as reduction in H3 histone acetylation at +2238 distal EBV genome region at 500 nM incubated for 2 hrs by CHIP assay
# [8] = target: T1, CDK9/cyclin T1 (Homo sapiens); experiment: Inhibition of CDK9/Cyclin T1 in human Mutu-3 cells assessed as reduction in H4 histone acetylation at +1564 distal EBV genome region at 500 nM incubated for 2 hrs by CHIP assay
# [9] = target: T1, CDK9/cyclin T1 (Homo sapiens); experiment: Inhibition of CDK9/Cyclin T1 in human Mutu-3 cells assessed as reduction in H4 histone acetylation at -317 distal EBV genome region at 500 nM incubated for 2 hrs by CHIP assay
# [10] = target: T1, CDK9/cyclin T1 (Homo sapiens); experiment: Inhibition of CDK9/Cyclin T1 in human Mutu-3 cells assessed as reduction in H4 histone acetylation at +2238 distal EBV genome region at 500 nM incubated for 2 hrs by CHIP assay
# [11] = target: T1, CDK9/cyclin T1 (Homo sapiens); experiment: Inhibition of CDK9/Cyclin T1 in human B cell transfected with EBV assessed as reduction in RNA pol II C-terminal domain phosphorylation on serine 5 at +75615 distal EBV genome region at 500 nM incubated for 2 hrs in presence of beta-estradiol by CHIP assay
# [12] = target: T1, CDK9/cyclin T1 (Homo sapiens); experiment: Inhibition of CDK9/Cyclin T1 in human Mutu-3 cells assessed as reduction in RNA pol II C-terminal domain phosphorylation on serine 5 at +295 distal EBV genome region at 500 nM incubated for 2 hrs by CHIP assay
# [13] = target: T1, CDK9/cyclin T1 (Homo sapiens); experiment: Inhibition of CDK9/Cyclin T1 in human B cell transfected with EBV assessed as reduction in RNA pol II C-terminal domain phosphorylation on serine 5 at +40493 distal EBV genome region at 500 nM incubated for 2 hrs in presence of beta-estradiol by CHIP assay
# [14] = target: T1, CDK9/cyclin T1 (Homo sapiens); experiment: Inhibition of CDK9/Cyclin T1 in human B cell transfected with EBV assessed as reduction in RNA pol II C-terminal domain phosphorylation on serine 5 at +50024 distal EBV genome region at 500 nM incubated for 2 hrs in presence of beta-estradiol by CHIP assay
# [15] = target: T1, CDK9/cyclin T1 (Homo sapiens); experiment: Inhibition of CDK9/Cyclin T1 in human Mutu-3 cells assessed as reduction in RNA pol II C-terminal domain phosphorylation on serine 5 at +38667 distal EBV genome region at 500 nM incubated for 2 hrs by CHIP assay
# [16] = target: T1, CDK9/cyclin T1 (Homo sapiens); experiment: Inhibition of CDK9/Cyclin T1 in human B cell transfected with EBV assessed as reduction in RNA pol II C-terminal domain phosphorylation on serine 5 at +30896 distal EBV genome region at 500 nM incubated for 2 hrs in presence of beta-estradiol by CHIP assay
# [17] = target: T1, CDK9/cyclin T1 (Homo sapiens); experiment: Inhibition of CDK9/Cyclin T1 in human Mutu-3 cells assessed as reduction in H4 histone acetylation at +34 distal EBV genome region at 500 nM incubated for 2 hrs by CHIP assay
# [18] = target: T1, CDK9/cyclin T1 (Homo sapiens); experiment: Inhibition of CDK9/Cyclin T1 in human B cell transfected with EBV assessed as reduction in RNA pol II C-terminal domain phosphorylation on serine 5 at +59014 distal EBV genome region at 500 nM incubated for 2 hrs in presence of beta-estradiol by CHIP assay
# [19] = target: T1, CDK9/cyclin T1 (Homo sapiens); experiment: Inhibition of CDK9/Cyclin T1 in human B cell transfected with EBV assessed as reduction in RNA pol II C-terminal domain phosphorylation on serine 5 at +48 distal EBV genome region at 500 nM incubated for 2 hrs in presence of beta-estradiol by CHIP assay
# [20] = target: T1, CDK9/cyclin T1 (Homo sapiens); experiment: Inhibition of CDK9/Cyclin T1 in human Mutu-3 cells assessed as reduction in H3 histone acetylation at -317 distal EBV genome region at 500 nM incubated for 2 hrs by CHIP assay
# [21] = target: T1, CDK9/cyclin T1 (Homo sapiens); experiment: Inhibition of CDK9/Cyclin T1 in human Mutu-3 cells assessed as reduction in BRD4 at -317 distal EBV genome region at 500 nM incubated for 2 hrs by CHIP assay
# [22] = target: T1, CDK9/cyclin T1 (Homo sapiens); experiment: Inhibition of CDK9/Cyclin T1 in human Mutu-3 cells assessed as reduction in H3 histone acetylation at +34 distal EBV genome region at 500 nM incubated for 2 hrs by CHIP assay
# [23] = target: T1, CDK9/cyclin T1 (Homo sapiens); experiment: Inhibition of CDK9/Cyclin T1 in human Mutu-3 cells assessed as reduction in RNA pol II C-terminal domain phosphorylation on serine 5 at W repeat EBV genome region at 500 nM incubated for 2 hrs by CHIP assay
# [24] = target: T1, CDK9/cyclin T1 (Homo sapiens); experiment: Inhibition of CDK9/Cyclin T1 in human Mutu-3 cells assessed as effect on cp-pre-initiation complex assembly at -208 distal EBV genome region at 500 nM incubated for 2 hrs by CHIP assay
# [25] = target: T1, CDK9/cyclin T1 (Homo sapiens); experiment: Inhibition of CDK9/Cyclin T1 in human Mutu-3 cells assessed as effect on cp-pre-initiation complex assembly at +48 distal EBV genome region at 500 nM incubated for 2 hrs by CHIP assay
# [26] = target: T1, CDK9/cyclin T1 (Homo sapiens); experiment: Inhibition of CDK9/Cyclin T1 in human Mutu-3 cells assessed as decrease in Cp-initiated EBNA 1 transcription at 25 to 50 uM incubated for 24 hrs by Q-PCR analysis; conditions: dose 25-50 µM; summary of the method: as §1
# [27] = target: T1, CDK9/cyclin T1 (Homo sapiens); experiment: Inhibition of CDK9/Cyclin T1 in human Mutu-3 cells assessed as increase in fold change pTEFb/Brd4 complex
# [28] = target: T1, CDK9/cyclin T1 (Homo sapiens); experiment: Inhibition of CDK9/Cyclin T1 in human Mutu-3 cells assessed as effect on cp-pre-initiation complex assembly at +30896 distal EBV genome region at 500 nM incubated for 2 hrs by CHIP assay
# [29] = target: T1, CDK9/cyclin T1 (Homo sapiens); experiment: Inhibition of CDK9/Cyclin T1 in human Mutu-3 cells assessed as reduction in H3 histone acetylation at +1564 distal EBV genome region at 500 nM incubated for 2 hrs by CHIP assay
# [30] = target: T1, CDK9/cyclin T1 (Homo sapiens); experiment: Inhibition of CDK9/Cyclin T1 in human Mutu-3 cells assessed as reduction in RNA pol II C-terminal domain phosphorylation on serine 5 at +48 distal EBV genome region at 500 nM incubated for 2 hrs by CHIP assay
# [31] = target: T1, CDK9/cyclin T1 (Homo sapiens); experiment: Inhibition of CDK9/Cyclin T1 in human HeLa cells stably transfected Flag-tagged CDK9 assessed as increase in fold change pTEFb/Brd4 complex at 1 mM by western analysis
# [32] = target: T1, CDK9/cyclin T1 (Homo sapiens); experiment: Inhibition of CDK9/Cyclin T1 in human Mutu-3 cells assessed as reduction in BRD4 at +574 distal EBV genome region at 500 nM incubated for 2 hrs by CHIP assay
# [33] = target: T1, CDK9/cyclin T1 (Homo sapiens); experiment: Inhibition of CDK9/Cyclin T1 in human Mutu-3 cells assessed as effect on cp-pre-initiation complex assembly at +38667 distal EBV genome region at 500 nM incubated for 2 hrs by CHIP assay
# [34] = target: T1, CDK9/cyclin T1 (Homo sapiens); experiment: Inhibition of CDK9/Cyclin T1 in human Mutu-3 cells assessed as reduction in RNA pol II C-terminal domain phosphorylation on serine 5 at -208 distal EBV genome region at 500 nM incubated for 2 hrs by CHIP assay
# [35] = target: T1, CDK9/cyclin T1 (Homo sapiens); experiment: Inhibition of CDK9/Cyclin T1 in human Mutu-3 cells assessed as effect on cp-pre-initiation complex assembly at +295 distal EBV genome region at 500 nM incubated for 2 hrs by CHIP assay
# [36] = target: T1, CDK9/cyclin T1 (Homo sapiens); experiment: Inhibition of CDK9/Cyclin T1 in human Mutu-3 cells assessed as reduction in H3 histone acetylation at +574 distal EBV genome region at 500 nM incubated for 2 hrs by CHIP assay
# [37] = target: T1, CDK9/cyclin T1 (Homo sapiens); experiment: Inhibition of CDK9/Cyclin T1 in human Mutu-3 cells assessed as reduction in BRD4 at +34 distal EBV genome region at 500 nM incubated for 2 hrs by CHIP assay
# [38] = target: T1, CDK9/cyclin T1 (Homo sapiens); experiment: Inhibition of CDK9/Cyclin T1 in human Mutu-3 cells assessed as reduction in BRD4 at +2238 distal EBV genome region at 500 nM incubated for 2 hrs by CHIP assay
# [39] = target: T1, CDK9/cyclin T1 (Homo sapiens); experiment: Inhibition of CDK9/Cyclin T1 in human Mutu-3 cells assessed as reduction in RNA pol II C-terminal domain phosphorylation on serine 5 at +30896 distal EBV genome region at 500 nM incubated for 2 hrs by CHIP assay
# [40] = target: T1, CDK9/cyclin T1 (Homo sapiens); experiment: Inhibition of CDK9/Cyclin T1 in human Mutu-3 cells assessed as reduction in H4 histone acetylation at +574 distal EBV genome region at 500 nM incubated for 2 hrs by CHIP assay
# [41] = target: T1, CDK9/cyclin T1 (Homo sapiens); experiment: Inhibition of CDK9/Cyclin T1 in human B cell transfected with EBV assessed as reduction in RNA pol II C-terminal domain phosphorylation on serine 5 at +295 distal EBV genome region at 500 nM incubated for 2 hrs in presence of beta-estradiol by CHIP assay
smiles,measurement,setting,value
OC[C@H]1O[C@@H](n2cnc3cc(Cl)c(Cl)cc32)[C@H](O)[C@@H]1O,inhibition,[1],inactive
same,inhibition,[2],Active
same,inhibition,[3],Active
same,inhibition,[4],inactive
same,inhibition,[5],Active
same,inhibition,[6],Active
same,inhibition,[7],Active
same,inhibition,[8],Active
same,inhibition,[9],Active
same,inhibition,[10],Active
same,inhibition,[11],Active
same,inhibition,[12],Active
same,inhibition,[13],Active
same,inhibition,[14],Active
same,inhibition,[15],Active
same,inhibition,[16],Active
same,inhibition,[17],Active
same,inhibition,[18],Active
same,inhibition,[19],Active
same,inhibition,[20],Active
same,inhibition,[21],Active
same,inhibition,[22],Active
same,inhibition,[23],Active
same,inhibition,[24],inactive
same,inhibition,[25],inactive
same,inhibition,[26],Active
same,fold change (FC),[27],2
same,inhibition,[28],inactive
same,inhibition,[29],Active
same,inhibition,[30],Active
same,fold change (FC),[31],2
same,inhibition,[32],Active
same,inhibition,[33],inactive
same,inhibition,[34],Active
same,inhibition,[35],inactive
same,inhibition,[36],Active
same,inhibition,[37],Active
same,inhibition,[38],Active
same,inhibition,[39],Active
same,inhibition,[40],Active
same,inhibition,[41],Active
